Consider two molecules from ChEMBL document CHEMBL5385869, “Novel 4-aminoquinolines: Synthesis, inhibition of the Mycobacterium tuberculosis enoyl-acyl carrier protein reductase, antitubercular activity, SAR, and preclinical evaluation” (Eur J Med Chem, 2023).

Converted amounts (≈) assume the structure as drawn. The source made the active and inactive calls.

Series [1] has as its system Klebsiella pneumoniae. Description: Antibacterial activity against multidrug-resistant Klebsiella pneumoniae clinical isolates assessed as inhibition of bacterial growth at 20 uM by broth microdilution method. In kind it is functional, organism-based. Summed up:
(§1)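 Broth microdilution in triplicate against a small bacterial panel, with compounds tested at 20 μM for growth inhibition.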
On the technique in general: Dilution methods test growth across graded concentrations, often in twofold steps.

A short description of series [2]: Toxicity in mouse assessed as effect on lung weight at 300 mg/kg administered as single dose and measured for 14 days. In kind it is organism-based. Particulars: in vivo, 336 h, time 14 day.
The nature of series [3]: Metabolic stability in rat liver microsomes assessed as half life at 2 uM measured upto 30 mins by HPLC/MS/MS analysis. In kind it is ADME, Microsome. Summed up:
(§2)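 Compounds at 2 μM incubated at 37 °C with 1 mg/mL rat liver microsomes containing NADPH. Parent compound consumption followed over time.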

The nature of series [4]: Solubility of compound in PBS at pH 7.4 at 1 mg incubated for 4 hrs under shaking conditions by liquid chromotography. In kind it is physicochemical. The method, boiled down:
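1 mg of compound was added to 1 mL of PBS pH 7.4 or 0.1 M HCl, in triplicate. Suspensions were vortexed 1 min, shaken 4 h at 25 °C, then centrifuged 13000 rpm for 15 min at 25 °C. Supernatant was quantified by reverse-phase UHPLC (UV 260–280 nm) against a single-point calibration of compound in DMSO.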

Series [5] deals with Mycobacterium tuberculosis. Description: Antibacterial activity against Mycobacterium tuberculosis H37Rv ATCC 27294 infected in mouse RAW264.7 cells assessed as reduction in colony forming units at 5 uM measured after 5 days (reference value: 4.19 +/- 0.41). In kind it is functional. The settings on record: time 5 day.
In series [6] the test system is Staphylococcus aureus. As to the kind of experiment: Antibacterial activity against Staphylococcus aureus ATCC 25923 assessed as inhibition of bacterial growth at 20 uM by broth microdilution method. It is filed as functional, organism-based. The method, boiled down:
as §1

Series [7] deals with T1, Enoyl-[acyl-carrier-protein] reductase [NADH] (Mycobacterium tuberculosis, UniProt P9WGR1).
T1 sequence (P9WGR1 whole entry): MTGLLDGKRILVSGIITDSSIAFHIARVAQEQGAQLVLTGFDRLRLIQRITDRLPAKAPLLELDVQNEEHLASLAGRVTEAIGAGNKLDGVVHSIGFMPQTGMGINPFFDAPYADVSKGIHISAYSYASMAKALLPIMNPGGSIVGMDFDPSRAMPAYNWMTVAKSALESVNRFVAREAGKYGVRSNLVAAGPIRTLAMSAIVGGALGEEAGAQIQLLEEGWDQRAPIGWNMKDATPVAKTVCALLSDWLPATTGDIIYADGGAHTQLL
Description: Binding affinity to Mycobacterium tuberculosis InhA assessed as dissociation constant at 250 uM at 25 degreeC in presence of NADH by fluorescence spectroscopy. Summed up: (§3)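 Titration of pre-formed MtInhA:NADH complex (2 mL of 3 μM enzyme with 20 μM NADH), adding microliter aliquots of 250 μM ligand stock with dilution kept ≤1%. Intrinsic fluorescence read at 295 nm excitation, 310–500 nm emission. Temperatures 15, 20, 25 and 30 °C. KD is fitted to a hyperbolic isotherm. ΔH°, ΔS° and ΔG° come from van't Hoff analysis of KD across temperatures.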

Series [8] is described as follows: Toxicity in mouse assessed as effect on body weight at 300 mg/kg administered as single dose and measured for 14 days. It is filed as organism-based. The settings on record: in vivo, 336 h, time 14 day. Summed up:
(§4)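 Acute oral toxicity study. At day 14 the animals were euthanized, and kidneys, liver and spleen were weighed and inspected macroscopically.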

The nature of series [9]: Metabolic stability in rat liver microsomes assessed as intrinsic clearance at 2 uM measured upto 30 mins by HPLC/MS/MS analysis. It is filed as ADME, Microsome. The settings on record: read-out: CLH. Summed up: as §2
In general terms: Microsomes from liver hold many membrane-bound enzymes, among them those of drug oxidation.

Series [10] is described as follows: Chemical stability in 0.1 M NH4HCO3 solution at pH 9.1 assessed as reduction in parent compound at 1 to 10 uM measured after 24 hrs by HPLC-EM/MS analysis. In kind it is physicochemical. Particulars: dose 1-10 µM, read-out: Drug degradation. Summed up: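 Compounds at 1–10 μM incubated 24 h at 37 °C in three media: pH 1.2 (0.1 M HCl), pH 7.4 (PBS) and pH 9.1 (0.1 M NH4HCO3). Remaining parent compound quantified afterward.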

Series [11] is described as follows: Genotoxicity in human HepG2 cells assessed as induction of DNA damage at 1 to 5 uM incubated for 24 hrs by alkaline comet assay. In kind it is toxicity, cell-based. The settings on record: hepg2, 24 h, dose 1-5 µM. The method, boiled down:
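Alkaline comet assay in HepG2 cells seeded at 8 × 10⁴ cells/well. Exposure to 1 or 5 μM for 24 h. Lysis 48 h, alkali unwinding (300 mM NaOH, pH >13) 20 min at 4 °C, electrophoresis 20 min at 25 V, silver staining.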

Series [12] deals with T1, Enoyl-[acyl-carrier-protein] reductase [NADH]. As to the kind of experiment: Binding affinity to Mycobacterium tuberculosis InhA assessed as dissociation constant at 250 uM at 30 degreeC in presence of NADH by fluorescence spectroscopy. Summed up: as §3
Series [13] in a line: Toxicity in CF-1 mouse assessed as reduction in body weight at 300 uM/kg, po administered daily for 14 days. In kind it is organism-based. Particulars: in vivo, 336 h, time 14 day. The method, boiled down: (§5)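 Mice were infected with M. tuberculosis H37Rv. From 7 days after infection, test and reference drugs were given daily by oral gavage for 14 days, with a vehicle-only group. Body weight was followed over the course of the experiment.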

Series [14] can be described thus: Selectivity index, ratio of CC50 for African green monkey Vero cells by neutral red uptake assay to MIC for pan-sensitive Mycobacterium tuberculosis H37Rv ATCC 27294. It is filed as toxicity, cell-based. The settings on record: read-out: Selectivity Index.
Series [15] concerns Mycobacterium tuberculosis. As to the kind of experiment: Antibacterial activity against Mycobacterium tuberculosis H37Rv ATCC 27294 infected in CF-1 mouse assessed as reversal of bacterial growth in spleen at 300 to 450 uM/kg, po administered daily for 14 days starting from 7 days post infection. The settings on record: dose 300-450 µM/Kg, time 14.0 day. It is filed as functional, organism-based. The method, boiled down:
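Mice treated by gavage from 7 days post-infection for 14 days, daily, at 300 or 450 μM/kg. Lungs and spleen homogenized in saline and plated for CFU. Comparisons are against vehicle and early-control groups.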

The target in series [16] is T2, Enoyl-[acyl-carrier-protein] reductase [NADH] (Mycobacterium tuberculosis) (UniProt P9WGR1).
T2 sequence (whole entry): T1 sequence (P9WGR1 whole entry)
As to the kind of experiment: Binding affinity to Mycobacterium tuberculosis InhA assessed as change in enthalpy at 250 uM in presence of NADH by fluorescence spectroscopy.

The nature of series [17]: Cytotoxicity against African green monkey Vero cells assessed as reduction in cell viability incubated for 72 hrs by MTT assay. It is filed as toxicity, cell-based. The settings on record: chlorocebus sabaeus. Summed up: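 Cells grown in DMEM with 10% FBS. HepG2 seeded at 4 × 10³ and Vero at 2 × 10³ cells/well, 24 h before dosing. Compounds at 1, 5 and 20 μM in 1% DMSO for 72 h at 37 °C, 5% CO2. MTT readout: 5 mg/mL reagent for 4 h, absorbance at 595 nm. Neutral red readout: 25 μg/mL dye for 3 h, then acid-ethanol desorb. Viability is expressed relative to 1% DMSO controls.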
In general terms: Tetrazolium assays rely on reduction of a dye to a coloured formazan, in cell work by metabolically active cells.

The nature of series [18]: Toxicity in mouse assessed as animal death at 300 mg/kg administered as single dose and measured for 14 days. The settings on record: in vivo, 336 h, time 14 day. It is filed as organism-based. The method, boiled down:
as §4

The subject of series [19] is Acinetobacter baumannii. As to the kind of experiment: Antibacterial activity against multidrug-resistant Acinetobacter baumannii clinical isolates assessed as inhibition of bacterial growth at 20 uM by broth microdilution method. It is filed as functional, organism-based. Summed up:
as §1

The nature of series [20]: Toxicity in CF-1 mouse assessed as reduction in body weight at 300 to 450 uM/kg, po administered daily for 14 days. It is filed as organism-based. Particulars: in vivo, 336 h, dose 300-450 µM/Kg, time 14 day. The method, boiled down:
as §5

Usually half-life stands for the time needed for the level to fall by half in the phase considered. What is called solubility (thermodynamic) is the concentration in solution at equilibrium with solid. One may read the Kd as the equilibrium constant for the complex coming apart. For orientation: CC50 means the concentration giving 50% cytotoxicity. For the molecule `Cc1cc(Nc2ccc(N3CCCCC3)cc2)c2cc(Br)ccc2n1`, the result in [1], in [6], in [15] and in [19] was inactive. Besides, the Activity entry is “Non-Toxic” in series [2]; 2.74 log10CFU in [5]; “Non-Toxic” in series [8]; “Non-Toxic” in series [11]; “Non-Toxic” in series [13]; “Non-Toxic” in series [18]. Besides, the Activity result in series [20] was “Non-Toxic”. Further, the half-life at 2 µM in series [3] was found to be 22 min. Also, the solubility (thermodynamic) at 4 h in series [4] worked out at 3.9 µM (≈ 1.55 µg/mL). Moreover, the Kd in series [7] was determined as 810 nM; in series [12] it was 1340 nM. Further, the CLint scaled at 2 µM in series [9] is 36.2 mL/min/kg. Besides, the degraded at 24 h, up to 10 µM in series [10] was around 50%. The selectivity ratio in series [14] amounted to 30.5. Besides, in [16], the deltaH is -18.3 kcal/mol. Moreover, the cytotoxic concentration (CC50) at 72 h in [17] was above 20 µM.

With `Cc1cc(Nc2ccc(N3CCCCC3)cc2)c2cc(Cl)ccc2n1`, the result in series [1], in series [6] and in [19] was inactive. In addition, the half-life at 2 µM in series [3] was found to be 5.9 min. The molecule also gave a thermodynamic solubility at 4 h in series [4] of 18.6 µM (≈ 6.54 µg/mL). Also, the Activity in series [5] is recorded as 2.39 log10CFU; in series [11], “Non-Toxic”. In addition, in [7], the dissociation constant Kd was found to be 900 nM. Besides, the CLint scaled at 2 µM in series [9] came to 60.5 mL/min/kg. In series [10], the degraded at 24 h, up to 10 µM was above 75%. The selectivity ratio in [14] is 13. For the same molecule, in [16], the deltaH is -23.2 kcal/mol. The 50% cytotoxic concentration (CC50) at 72 h in series [17] came out at 19.2 µM.
